From ChEMBL document CHEMBL3352514, “Anti-cancer activity of carbamate derivatives of melampomagnolide B” (Bioorg Med Chem Lett, 2014)

What was measured:
[1] = tested on: CCRF-CEM; test: Growth inhibition of human CCRF-CEM cells; assay type: functional
Method in brief: (§1)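 NCI 60-cell-line tumour panel. Compounds were first screened at a single concentration of 10 µM, then tested in 5-dose assays. Growth was read as the change in optical density, expressed as a percentage of control. GI50 is the concentration (µM) that halves cellular growth, and the values were taken from the NCI database.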

[2] = tested on: HL-60(TB); test: Growth inhibition of human HL-60(TB) cells; assay type: functional
Method in brief: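 Tested in the NCI 60 human tumour cell line panel. Compounds were first screened at a single concentration of 10 µM, and hits were then run in a five-dose assay. Growth was read as the change in optical density, expressed as a percentage of control. GI50 is the concentration that halves cellular growth, taken from the NCI database.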

[3] = tested on: K562; test: Growth inhibition of human K562 cells; assay type: functional; method in brief: as §1
[4] = Growth inhibition of human MOLT4 cells; assay type: functional; settings: MOLT-4; method in brief: as §1
[5] = Growth inhibition of human RPMI8226 cells; assay type: functional; settings: RPMI-8226; method in brief: as §1
[6] = tested on: SR; test: Growth inhibition of human SR cells; assay type: functional; method in brief: as §1
[7] = Growth inhibition of human HOP92 cells; assay type: functional; settings: HOP-92; method in brief: as §1
[8] = tested on: NCI-H522; test: Growth inhibition of human NCI-H522 cells; assay type: functional; method in brief: as §1
[9] = Growth inhibition of human COLO205 cells; assay type: functional; settings: COLO 205; method in brief: as §1
[10] = Growth inhibition of human HCT116 cells; assay type: functional; settings: HCT-116; method in brief: as §1
[11] = tested on: SW-620; test: Growth inhibition of human SW620 cells; assay type: functional; method in brief: as §1
[12] = Growth inhibition of human SF539 cells; assay type: functional; settings: SF-539; method in brief: as §1
[13] = tested on: SNB-75; test: Growth inhibition of human SNB75 cells; assay type: functional; method in brief: as §1
[14] = Growth inhibition of human LOXIMVI cells; assay type: functional; settings: LOX IMVI; method in brief: as §1
[15] = tested on: Malme-3M; test: Growth inhibition of human MALME-3M cells; assay type: functional; method in brief: as §1
[16] = tested on: M14; test: Growth inhibition of human M14 cells; assay type: functional; method in brief: as §1
[17] = tested on: MDA-MB-435; test: Growth inhibition of human MDA-MB-435 cells; assay type: functional; method in brief: as §1
[18] = tested on: IGROV-1; test: Growth inhibition of human IGROV1 cells; assay type: functional; method in brief: as §1
[19] = Growth inhibition of human OVCAR3 cells; assay type: functional; settings: OVCAR-3; method in brief: as §1
[20] = tested on: ACHN; test: Growth inhibition of human ACHN cells; assay type: functional; method in brief: as §1
[21] = tested on: CAKI-1; test: Growth inhibition of human CAKI-1 cells; assay type: functional; method in brief: as §1
[22] = Growth inhibition of human RXF393 cells; assay type: functional; settings: RXF 393; method in brief: as §1
[23] = tested on: TK-10; test: Growth inhibition of human TK10 cells; assay type: functional; method in brief: as §1
[24] = tested on: DU-145; test: Growth inhibition of human DU145 cells; assay type: functional; method in brief: as §1
[25] = tested on: MCF7; test: Growth inhibition of human MCF7 cells; assay type: functional; method in brief: as §1
[26] = Growth inhibition of human BT549 cells; assay type: functional; settings: BT-549; method in brief: as §1
[27] = tested on: T47D; test: Growth inhibition of human T47D cells; assay type: functional; method in brief: as §1
[28] = tested on: MDA-MB-468; test: Growth inhibition of human MDA-MB-468 cells; assay type: functional; method in brief: as §1
[29] = Half life in human plasma; assay type: ADME, cell-free

Structure (SMILES)	GI50 [1] [µM]	GI50 [4] [µM]	GI50 [5] [µM]	GI50 [7] [µM]	GI50 [8] [µM]	GI50 [9] [µM]	GI50 [10] [µM]	GI50 [11] [µM]	GI50 [12] [µM]	GI50 [14] [µM]	GI50 [16] [µM]	GI50 [17] [µM]	GI50 [18] [µM]	GI50 [20] [µM]	GI50 [21] [µM]	GI50 [22] [µM]	GI50 [23] [µM]	GI50 [24] [µM]	GI50 [25] [µM]	GI50 [26] [µM]	further results
C=C1C(=O)O[C@H]2[C@H]1CC/C(COC(=O)N1CCC(F)(F)CC1)=C\CC[C@@]1(C)O[C@@H]21	0.68	2.05	1.98	1.45	1.25	2.06	1.41	1.46	1.98	2.23	2.84	0.46	2.31	1.79	2.03	1.2	2.6	2.44	1.62	2.69	GI50 [2]: 2.04 µM; GI50 [3]: 3.45 µM; GI50 [6]: 1.38 µM; GI50 [13]: 6.13 µM; GI50 [15]: 1.9 µM; GI50 [19]: 1.69 µM; GI50 [27]: 3.07 µM; GI50 [28]: 0.57 µM; half-life [29]: 8 h
C=C1C(=O)O[C@H]2[C@H]1CC/C(COC(=O)NCCN1CCCC1)=C\CC[C@@]1(C)O[C@@H]21	2.49	3.48	8.71	2.25	1.78	4.78	3.18	3.46	15	7.88	9.65	6.56	4.09	3.8	6.86	4.08	3.11	7.42	3.91	4.75	GI50 [2]: 4.15 µM; GI50 [3]: 3.26 µM; GI50 [6]: 10.2 µM; GI50 [13]: 18 µM; GI50 [15]: 4.18 µM; GI50 [19]: 8.41 µM; GI50 [27]: 4.86 µM; GI50 [28]: 2.3 µM; half-life [29]: 1.67 h
C=C1C(=O)O[C@H]2[C@H]1CC/C(COC(=O)NCCc1ccccn1)=C\CC[C@@]1(C)O[C@@H]21	2.65	5.54	8.2	2.25	1.64	3.54	1.89	3.13	5.77	4.96	5.58	6.01	14.4	2.75	2.88	2.22	3.78	4.59	2.85	2.6	GI50 [6]: 4.1 µM; GI50 [13]: 3.78 µM; GI50 [15]: 7.52 µM; GI50 [27]: 6.19 µM; GI50 [28]: 3.22 µM; half-life [29]: 1.67 h
C=C1C(=O)O[C@H]2[C@H]1CC/C(COC(=O)NCCN1CCOCC1)=C\CC[C@@]1(C)O[C@@H]21	3.03	5	5.72	2.3	2.13	8.89	2.87	3.48	14.4	4.84	7.97	5.89	3.49	3.74	4.31	3	3.93	3.74	3.54	4.99	GI50 [2]: 3.59 µM; GI50 [3]: 3.37 µM; GI50 [6]: 3.65 µM; GI50 [13]: 19.5 µM; GI50 [15]: 6.12 µM; GI50 [19]: 6.2 µM; GI50 [27]: 6.32 µM; GI50 [28]: 3.26 µM; half-life [29]: 1.67 h
C=C1C(=O)O[C@H]2[C@H]1CC/C(COC(=O)Nc1n[nH]c(SC)n1)=C\CC[C@@]1(C)O[C@@H]21	0.62	2.32	2.57	0.65	1.26	1.79	1.13	1.12	1.76	1.95	1.59	2.24	3.66	1.75	1.99	0.9	2.51	3.49	1.33	1.47	GI50 [6]: 2.36 µM; GI50 [13]: 1.71 µM; GI50 [15]: 2.32 µM; GI50 [27]: 2.23 µM; GI50 [28]: 1.29 µM; half-life [29]: 1.67 h
C=C1C(=O)O[C@@H]2C3O[C@]3(C)CC/C=C(\C)CC[C@@H]12 (stereo not given in full)	–	–	–	–	–	–	10	–	–	–	–	–	–	–	10	–	–	–	–	–	–
C/C1=C\CC[C@@]2(C)O[C@@H]2[C@H]2OC(=O)C(CN(C)C)[C@@H]2CC1 (stereo not given in full) [DIMETHYLAMINOPARTHENOLIDE]	1.99	3.16	2.51	10	2.51	31.6	5.01	3.98	2.51	10	15.8	7.94	19.9	15.8	12.5	15.8	3.16	5.01	5.01	5.01	GI50 [2]: 1.58 µM; GI50 [3]: 2.51 µM; GI50 [19]: 12.5 µM; GI50 [27]: 39.8 µM
